# Assay results from ChEMBL document CHEMBL4715693, “Synthesis and antiviral properties of novel indole-based thiosemicarbazides and 4-thiazolidinones” (Bioorg Med Chem, 2016).
# Tested on: Influenza A virus
# Test: Antiviral activity against influenza A virus infected in dog MDCK cells assessed as reduction in virus-induced cytopathic effect incubated for 3 to 6 days by light microscopic analysis
# Format: functional, organism-based
# Details: Influenza A virus, MDCK
# Method in brief: (§1)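 MDCK cells, subconfluent, received influenza A or B virus together with serial compound dilutions. Incubated 3–6 days at 35 °C.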
row,Compound,EC50
1,C=CCNC(=S)NNC(=O)c1[nH]c2ccc(F)cc2c1-c1ccccc1,> 100 µg/mL
2,CCNC(=S)NNC(=O)c1[nH]c2ccc(F)cc2c1-c1ccccc1,> 100 µg/mL

# Tested on: MT4
# Test: Cytotoxicity against human MT4 cells assessed as reduction in cell viability incubated for 3 to 6 days by MTS assay
# Format: cell-based
# Details: time 3-6 day
# Method in brief: (§2)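 CRFK or MT4 cells were exposed to serial compound dilutions alongside the antiviral assays for 3–6 days at 37 °C.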
row,Compound,CC50
1,CCNC(=S)NNC(=O)c1[nH]c2ccc(F)cc2c1-c1ccccc1,14 µg/mL

# Tested on: Human immunodeficiency virus 2
# Test: Antiviral activity against Human immunodeficiency virus 2 infected in human MT4 cells assessed as reduction in virus-induced cytopathic effect incubated for 3 to 6 days by light microscopic analysis
# Format: functional, organism-based
# Details: Human immunodeficiency virus 2, MT4
row,Compound,EC50
1,C=CCNC(=S)NNC(=O)c1[nH]c2ccc(F)cc2c1-c1ccccc1,> 100 µg/mL
2,CCNC(=S)NNC(=O)c1[nH]c2ccc(F)cc2c1-c1ccccc1,> 100 µg/mL

# Tested on: not listed separately
# Test: Cytotoxicity against human HeLa cells assessed as changes in cell morphology incubated for 3 to 6 days by light microscopic analysis
# Format: cell-based
# Details: time 3-6 day
# Method in brief: (§3)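 Uninfected subconfluent cells (Vero or HeLa, as named) exposed to serial compound dilutions in parallel with the CPE assays, 37 °C, 3–6 days. Cell morphology examined by light microscopy; MCC = minimal concentration causing microscopically detectable changes in morphology.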
row,Compound,MCC
1,C=CCNC(=S)NNC(=O)c1[nH]c2ccc(F)cc2c1-c1ccccc1,20 µg/mL
2,CCNC(=S)NNC(=O)c1[nH]c2ccc(F)cc2c1-c1ccccc1,20 µg/mL

# Tested on: not listed separately
# Test: Cytotoxicity against human HEL cells assessed as changes in cell morphology incubated for 3 to 6 days by light microscopy
# Format: cell-based
# Details: time 3-6 day
# Method in brief: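 Human embryonic lung fibroblasts incubated with serial compound dilutions alongside the antiviral assays, 37 °C, 3–6 days. Morphology inspected by light microscopy; minimal cytotoxic concentration taken as lowest concentration giving minimal morphological change.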
row,Compound,MCC
1,C=CCNC(=S)NNC(=O)c1[nH]c2ccc(F)cc2c1-c1ccccc1,20 µg/mL
2,CCNC(=S)NNC(=O)c1[nH]c2ccc(F)cc2c1-c1ccccc1,20 µg/mL

# Tested on: Vaccinia virus
# Test: Antiviral activity against Vaccinia virus infected in human HEL cells assessed as reduction in virus-induced cytopathic effect incubated for 3 to 6 days by light microscopic analysis
# Format: functional, organism-based
# Details: Orthopoxvirus vaccinia
row,Compound,EC50
1,C=CCNC(=S)NNC(=O)c1[nH]c2ccc(F)cc2c1-c1ccccc1,> 100 µg/mL
2,CCNC(=S)NNC(=O)c1[nH]c2ccc(F)cc2c1-c1ccccc1,> 100 µg/mL

# Tested on: Sindbis virus
# Test: Antiviral activity against Sindbis virus infected in African green monkey Vero cells assessed as reduction in virus-induced cytopathic effect incubated for 3 to 6 days by light microscopic analysis
# Format: functional, organism-based
# Details: not given
# Method in brief: (§4)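 CPE reduction assay: virus and serial compound dilutions added together to subconfluent HeLa (vesicular stomatitis, Coxsackie B4, respiratory syncytial) or Vero (Coxsackie B4, Sindbis, Punta Toro) cultures. Incubated 3–6 days at 37 °C. […] Mean ± SEM of three independent tests.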
row,Compound,EC50
1,C=CCNC(=S)NNC(=O)c1[nH]c2ccc(F)cc2c1-c1ccccc1,≥ 4 µg/mL

# Tested on: Felid alphaherpesvirus 1
# Test: Antiviral activity against Feline herpesvirus infected in cat CRFK cells assessed as reduction in virus-induced cytopathic effect incubated for 3 to 6 days by light microscopic analysis
# Format: functional, organism-based
# Details: Felid alphaherpesvirus 1, CRFK
row,Compound,EC50
1,C=CCNC(=S)NNC(=O)c1[nH]c2ccc(F)cc2c1-c1ccccc1,> 100 µg/mL
2,CCNC(=S)NNC(=O)c1[nH]c2ccc(F)cc2c1-c1ccccc1,> 100 µg/mL

# Tested on: Human alphaherpesvirus 2
# Test: Antiviral activity against Herpes simplex virus 2 infected in human HEL cells assessed as reduction in virus-induced cytopathic effect incubated for 3 to 6 days by light microscopic analysis
# Format: functional, cell-based
# Details: Human alphaherpesvirus 2, HEL
row,Compound,EC50
1,C=CCNC(=S)NNC(=O)c1[nH]c2ccc(F)cc2c1-c1ccccc1,> 100 µg/mL
2,CCNC(=S)NNC(=O)c1[nH]c2ccc(F)cc2c1-c1ccccc1,> 100 µg/mL

# Tested on: not listed separately
# Test: Cytotoxicity against dog MDCK cells assessed as changes in cell morphology incubated for 3 to 6 days by light microscopy
# Format: cell-based, Canis lupus familiaris
# Details: time 3-6 day
row,Compound,MCC
1,C=CCNC(=S)NNC(=O)c1[nH]c2ccc(F)cc2c1-c1ccccc1,4 µg/mL
2,CCNC(=S)NNC(=O)c1[nH]c2ccc(F)cc2c1-c1ccccc1,4 µg/mL

# Tested on: Human alphaherpesvirus 1
# Test: Antiviral activity against Herpes simplex virus 1 infected in human HEL cells assessed as reduction in virus-induced cytopathic effect incubated for 3 to 6 days by light microscopic analysis
# Format: functional, cell-based
# Details: Human alphaherpesvirus 1, HEL
row,Compound,EC50
1,C=CCNC(=S)NNC(=O)c1[nH]c2ccc(F)cc2c1-c1ccccc1,> 100 µg/mL
2,CCNC(=S)NNC(=O)c1[nH]c2ccc(F)cc2c1-c1ccccc1,> 100 µg/mL

# Tested on: Mammalian orthoreovirus 1
# Test: Antiviral activity against Mammalian orthoreovirus 1 infected in African green monkey Vero cells assessed as reduction in virus-induced cytopathic effect incubated for 3 to 6 days by light microscopic analysis
# Format: functional, organism-based
# Details: Mammalian orthoreovirus 1, Vero
row,Compound,EC50
1,C=CCNC(=S)NNC(=O)c1[nH]c2ccc(F)cc2c1-c1ccccc1,> 100 µg/mL
2,CCNC(=S)NNC(=O)c1[nH]c2ccc(F)cc2c1-c1ccccc1,> 100 µg/mL

# Tested on: Punta Toro virus
# Test: Antiviral activity against Punta Toro virus infected in African green monkey Vero cells assessed as reduction in virus-induced cytopathic effect incubated for 3 to 6 days by light microscopic analysis
# Format: functional, organism-based
# Details: not given
# Method in brief: as §4
row,Compound,EC50
1,C=CCNC(=S)NNC(=O)c1[nH]c2ccc(F)cc2c1-c1ccccc1,> 100 µg/mL
2,CCNC(=S)NNC(=O)c1[nH]c2ccc(F)cc2c1-c1ccccc1,> 100 µg/mL

# Tested on: Human respirovirus 3
# Test: Antiviral activity against Human parainfluenza virus 3 infected in African green monkey Vero cells assessed as reduction in virus-induced cytopathic effect incubated for 3 to 6 days by light microscopic analysis
# Format: functional, organism-based
# Details: Human respirovirus 3, Vero
row,Compound,EC50
1,C=CCNC(=S)NNC(=O)c1[nH]c2ccc(F)cc2c1-c1ccccc1,> 100 µg/mL
2,CCNC(=S)NNC(=O)c1[nH]c2ccc(F)cc2c1-c1ccccc1,> 100 µg/mL

# Tested on: Coxsackievirus B4
# Test: Antiviral activity against Human coxsackievirus B4 infected in African green monkey Vero cells assessed as reduction in virus-induced cytopathic effect incubated for 3 to 6 days by light microscopic analysis
# Format: functional, organism-based
# Details: Enterovirus B
# Method in brief: as §4
row,Compound,EC50
1,C=CCNC(=S)NNC(=O)c1[nH]c2ccc(F)cc2c1-c1ccccc1,2 µg/mL
2,CCNC(=S)NNC(=O)c1[nH]c2ccc(F)cc2c1-c1ccccc1,0.4 µg/mL

# Tested on: Feline coronavirus
# Test: Antiviral activity against Feline coronavirus infected in cat CRFK cells assessed as reduction in virus-induced cytopathic effect incubated for 3 to 6 days by light microscopic analysis
# Format: functional, organism-based
# Details: Alphacoronavirus 1, CRFK
row,Compound,EC50
1,C=CCNC(=S)NNC(=O)c1[nH]c2ccc(F)cc2c1-c1ccccc1,> 100 µg/mL
2,CCNC(=S)NNC(=O)c1[nH]c2ccc(F)cc2c1-c1ccccc1,> 100 µg/mL

# Tested on: Influenza B virus
# Test: Antiviral activity against influenza B virus infected in dog MDCK cells assessed as reduction in virus-induced cytopathic effect incubated for 3 to 6 days by light microscopic analysis
# Format: functional, organism-based
# Details: not given
# Method in brief: as §1
row,Compound,EC50
1,C=CCNC(=S)NNC(=O)c1[nH]c2ccc(F)cc2c1-c1ccccc1,> 100 µg/mL
2,CCNC(=S)NNC(=O)c1[nH]c2ccc(F)cc2c1-c1ccccc1,> 100 µg/mL

# Tested on: not listed separately
# Test: Selectivity index, ratio of MCC for human HeLa cells to EC50 for Human coxsackievirus B4 infected in human HeLa cells
# Format: toxicity, cell-based
# Details: not given
# Method in brief: (§5)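 HeLa cells infected concurrently with addition of serial compound dilutions, 3–6 days at 37 °C. CPE inhibition scored microscopically for EC50; MCC from minimal alteration of cell morphology by microscopy; index = MCC divided by EC50.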
row,Compound,selectivity ratio
1,C=CCNC(=S)NNC(=O)c1[nH]c2ccc(F)cc2c1-c1ccccc1,13
2,CCNC(=S)NNC(=O)c1[nH]c2ccc(F)cc2c1-c1ccccc1,23

# Tested on: Respiratory syncytial virus
# Test: Antiviral activity against Respiratory syncytial virus infected in human HeLa cells assessed as reduction in virus-induced cytopathic effect incubated for 3 to 6 days by light microscopic analysis
# Format: functional, organism-based
# Details: not given
# Method in brief: as §4
row,Compound,EC50
1,C=CCNC(=S)NNC(=O)c1[nH]c2ccc(F)cc2c1-c1ccccc1,≥ 4 µg/mL
2,CCNC(=S)NNC(=O)c1[nH]c2ccc(F)cc2c1-c1ccccc1,≥ 4 µg/mL

# Tested on: not listed separately
# Test: Selectivity index, ratio of MCC for human HeLa cells to EC50 for Respiratory syncytial virus infected in human HeLa cells
# Format: toxicity, cell-based
# Details: not given
# Method in brief: as §5
row,Compound,selectivity ratio
1,C=CCNC(=S)NNC(=O)c1[nH]c2ccc(F)cc2c1-c1ccccc1,≥ 5
2,CCNC(=S)NNC(=O)c1[nH]c2ccc(F)cc2c1-c1ccccc1,≥ 5

# Tested on: not listed separately
# Test: Cytotoxicity against cat CRFK cells assessed as reduction in cell viability incubated for 3 to 6 days by MTS assay
# Format: cell-based, Felis catus
# Details: crfk, time 3-6 day
# Method in brief: as §2
row,Compound,CC50
1,C=CCNC(=S)NNC(=O)c1[nH]c2ccc(F)cc2c1-c1ccccc1,8.6 µg/mL
2,CCNC(=S)NNC(=O)c1[nH]c2ccc(F)cc2c1-c1ccccc1,2.9 µg/mL

# Tested on: Coxsackievirus B4
# Test: Antiviral activity against Human coxsackievirus B4 infected in human HeLa cells assessed as reduction in virus-induced cytopathic effect incubated for 3 to 6 days by light microscopic analysis
# Format: functional, organism-based
# Details: Enterovirus B
# Method in brief: as §4
row,Compound,EC50
1,C=CCNC(=S)NNC(=O)c1[nH]c2ccc(F)cc2c1-c1ccccc1,1.5 µg/mL
2,CCNC(=S)NNC(=O)c1[nH]c2ccc(F)cc2c1-c1ccccc1,0.87 µg/mL

# Tested on: Human immunodeficiency virus 1
# Test: Antiviral activity against Human immunodeficiency virus 1 infected in human MT4 cells assessed as reduction in virus-induced cytopathic effect incubated for 3 to 6 days by light microscopic analysis
# Format: functional, organism-based
# Details: Human immunodeficiency virus 1, MT4
row,Compound,EC50
1,C=CCNC(=S)NNC(=O)c1[nH]c2ccc(F)cc2c1-c1ccccc1,> 100 µg/mL
2,CCNC(=S)NNC(=O)c1[nH]c2ccc(F)cc2c1-c1ccccc1,> 100 µg/mL

# Tested on: not listed separately
# Test: Cytotoxicity against African green monkey Vero cells assessed as changes in cell morphology incubated for 3 to 6 days by light microscopy
# Format: cell-based
# Details: chlorocebus sabaeus, time 3-6 day
# Method in brief: as §3
row,Compound,MCC
1,C=CCNC(=S)NNC(=O)c1[nH]c2ccc(F)cc2c1-c1ccccc1,20 µg/mL
2,CCNC(=S)NNC(=O)c1[nH]c2ccc(F)cc2c1-c1ccccc1,20 µg/mL

# Tested on: Vesicular stomatitis virus
# Test: Antiviral activity against Vesicular stomatitis virus infected in human HeLa cells assessed as reduction in virus-induced cytopathic effect incubated for 3 to 6 days by light microscopic analysis
# Format: functional, organism-based
# Details: not given
# Method in brief: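 CPE reduction assay: virus and serial compound dilutions added together to subconfluent HeLa (vesicular stomatitis, Coxsackie B4, respiratory syncytial) or Vero (Coxsackie B4, Sindbis, Punta Toro) cultures. Incubated 3–6 days at 37 °C. Mean ± SEM of three independent tests.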
row,Compound,EC50
1,C=CCNC(=S)NNC(=O)c1[nH]c2ccc(F)cc2c1-c1ccccc1,> 100 µg/mL
2,CCNC(=S)NNC(=O)c1[nH]c2ccc(F)cc2c1-c1ccccc1,> 100 µg/mL

# Tested on: not listed separately
# Test: Selectivity index, ratio of MCC for African green monkey Vero cells to EC50 for Human coxsackievirus B4 infected in African green monkey Vero cells
# Format: toxicity
# Details: not given
row,Compound,selectivity ratio
1,C=CCNC(=S)NNC(=O)c1[nH]c2ccc(F)cc2c1-c1ccccc1,10
2,CCNC(=S)NNC(=O)c1[nH]c2ccc(F)cc2c1-c1ccccc1,50

# Tested on: not listed separately
# Test: Selectivity index, ratio of MCC for African green monkey Vero cells to EC50 for Sindbis virus infected in African green monkey Vero cells
# Format: toxicity
# Details: not given
row,Compound,selectivity ratio
1,C=CCNC(=S)NNC(=O)c1[nH]c2ccc(F)cc2c1-c1ccccc1,≥ 5
2,CCNC(=S)NNC(=O)c1[nH]c2ccc(F)cc2c1-c1ccccc1,6
